The source of these data is ChEMBL document CHEMBL4725432, “Dethioacylation by Sirtuins 1-3: Considerations for Drug Design Using Mechanism-Based Sirtuin Inhibition” (ACS Med Chem Lett, 2020).

As usually defined, the inhibition is the change of the read-out against control, counted positive when it falls. The IC50 is the concentration needed to halve the response being measured.

Active and inactive are the calls of the source. No cut-off for these calls is given here. Non-standard residues stand in square brackets, D forms with d. Residues, ends and D or L forms follow the SMILES beside them. *: point of attachment. Lys(Thioacetyl) = CC(=S)NCCCC[C@H](N)C(=O)O; AMC = Cc1cc(=O)oc2cc(N*)ccc12; Propionyl = CCC(=O)*

For the first assay, the target named is T1, NAD-dependent protein deacetylase sirtuin-1 (Homo sapiens) (UniProt Q96EB6).
T1 sequence (whole entry): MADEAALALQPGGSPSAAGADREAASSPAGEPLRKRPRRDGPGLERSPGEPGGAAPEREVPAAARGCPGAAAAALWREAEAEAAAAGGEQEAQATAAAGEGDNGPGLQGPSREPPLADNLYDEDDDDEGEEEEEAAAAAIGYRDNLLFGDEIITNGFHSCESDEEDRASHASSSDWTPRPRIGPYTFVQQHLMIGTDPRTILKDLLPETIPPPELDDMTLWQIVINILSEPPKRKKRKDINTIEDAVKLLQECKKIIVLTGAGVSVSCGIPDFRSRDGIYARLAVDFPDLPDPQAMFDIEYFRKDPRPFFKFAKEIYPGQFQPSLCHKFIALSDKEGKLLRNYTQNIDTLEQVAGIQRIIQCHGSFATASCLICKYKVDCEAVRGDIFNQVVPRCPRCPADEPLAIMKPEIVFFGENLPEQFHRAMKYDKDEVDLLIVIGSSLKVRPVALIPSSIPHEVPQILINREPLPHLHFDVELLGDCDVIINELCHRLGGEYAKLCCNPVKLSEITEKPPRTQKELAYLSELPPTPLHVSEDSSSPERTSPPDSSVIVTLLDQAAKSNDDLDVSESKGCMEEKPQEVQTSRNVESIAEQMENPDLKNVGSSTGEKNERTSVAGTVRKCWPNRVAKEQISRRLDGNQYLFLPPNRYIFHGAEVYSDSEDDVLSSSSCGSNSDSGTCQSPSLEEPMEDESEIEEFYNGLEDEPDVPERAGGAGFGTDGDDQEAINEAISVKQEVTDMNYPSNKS
As to the kind of experiment: Inhibition of human recombinant N-terminal GST-tagged SIRT1 (193 to 741 residues) deacetylation activity in presence of substrate and NAD+ at 15 uM after 60 mins by reversed-phase UPLC-MS analysis relative to control.
Conditions: not given
With `CC(=S)NCCCC[C@H](NC(=O)OCc1ccccc1)C(=O)Nc1ccccc1`, the inhibition entry is “inactive”.
Turning to `CCCC(=S)NCCCC[C@H](NC(=O)OCc1ccccc1)C(=O)N[C@@H](Cc1c[nH]c2ccccc12)C(=O)NC(C)C`, the inhibition result was “inactive”.

The test system of the next assay is HEK293. The assay is described as follows: Inhibition of deacetylation activity in HEK293 cell lysate incubated with substrate for 2 hrs at 50 uM measured after 90 mins by fluorescence assay. Conditions: Homo sapiens. It is filed as functional, subcellular. The procedure, abridged:
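Fluorogenic thioacyl or acyl lysine-AMC substrates incubated with fresh HEK293 cell lysate (~65 μg). Deacylation measured by fluorescence. Two independent experiments in duplicate, standard deviation.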
For `CC(=O)N[C@@H](CCC(N)=O)C(=O)N1CCC[C@H]1C(=O)N[C@@H](CCCCN)C(=O)N[C@@H](CCCCNC(C)=S)C(=O)Nc1ccc2c(C)cc(=O)oc2c1` (Ac-QPK[Lys(Thioacetyl)]-{AMC}), the outcome was Active.
The same measure, in the same setting: with `CCC(=O)NCCCC[C@H](NC(=O)[C@H](CCCCN)NC(=O)[C@@H]1CCCN1C(=O)[C@H](CCC(N)=O)NC(C)=O)C(=O)Nc1ccc2c(C)cc(=O)oc2c1` (Ac-QPKK(Propionyl)-{AMC}) the entry was “Active”.

For another assay, the target named is T2, NAD-dependent protein deacetylase sirtuin-1 (Homo sapiens, UniProt Q96EB6).
T2 sequence (Q96EB6 whole entry): T1 sequence (whole entry)
The assay is described as follows: Inhibition of human recombinant N-terminal GST-tagged SIRT1 (193 to 741 residues) expressed in Escherichia coli using Ac-Gln-Pro-Lys-Lys(Ac)-AMC (oxo-10) as substrate by fluorescence assay.
Conditions: not given
For `CCCC(=S)NCCCC[C@H](NC(=O)OCc1ccccc1)C(=O)N[C@@H](Cc1c[nH]c2ccccc12)C(=O)NC(C)C`, the IC50 came out at 540 nM.

A further assay addresses T1, NAD-dependent protein deacetylase sirtuin-1 (Homo sapiens). The assay is described as follows: Inhibition of human N-terminal GST-tagged SIRT1 (193 to 741 residues) expressed in Escherichia coli preincubated with NAD+ for 30 mins using Ac-Gln-Pro-Lys-Lys(Ac)-AMC (oxo-10) as substrate at 1 to 100 uM measured after 90 mins by fluorescence assay. Conditions: dose microM 1-100, time 120.0 min. The procedure, abridged: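 Recombinant SIRT1 (100 nM) preincubated 30 min with compound, either with or without NAD+ (500 μM), before the fluorogenic deacetylation read-out. Single-dose %-inhibition. Two independent experiments in duplicate, standard deviation.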
In the case of `CC(=S)NCCCC[C@H](NC(=O)OCc1ccccc1)C(=O)Nc1ccccc1`, the inhibition entry is “inactive”.
Regarding `CCCC(=S)NCCCC[C@H](NC(=O)OCc1ccccc1)C(=O)N[C@@H](Cc1c[nH]c2ccccc12)C(=O)NC(C)C`, the inhibition entry was “Active”.

The target of another assay is T3, NAD-dependent protein deacetylase sirtuin-3, mitochondrial (Homo sapiens) (UniProt Q9NTG7).
T3 sequence (whole entry): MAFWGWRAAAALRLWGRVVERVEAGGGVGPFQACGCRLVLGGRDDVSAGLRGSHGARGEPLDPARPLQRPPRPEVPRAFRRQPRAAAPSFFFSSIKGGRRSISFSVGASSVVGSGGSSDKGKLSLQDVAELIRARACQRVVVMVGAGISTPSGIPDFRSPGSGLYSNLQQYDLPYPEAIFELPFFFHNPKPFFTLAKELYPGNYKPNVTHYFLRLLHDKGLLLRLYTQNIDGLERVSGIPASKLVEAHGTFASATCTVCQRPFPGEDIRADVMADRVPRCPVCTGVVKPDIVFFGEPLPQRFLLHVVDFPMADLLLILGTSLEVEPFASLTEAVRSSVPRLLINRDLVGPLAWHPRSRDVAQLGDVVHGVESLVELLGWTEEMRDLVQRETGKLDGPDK
As to the kind of experiment: Inhibition of human N-terminal GST-tagged SIRT3 (102 to 399 residues) expressed in Escherichia coli using Ac-Gln-Pro-Lys-Lys(but)-AMC (oxo-12) as substrate at 100 uM by fluorescence assay relative to control.
Conditions: not given
In the case of `CCCC(=S)NCCCC[C@H](NC(=O)OCc1ccccc1)C(=O)N[C@@H](Cc1c[nH]c2ccccc12)C(=O)NC(C)C`, the inhibition came to 10%.

The next assay has as its target T4, NAD-dependent protein deacetylase sirtuin-2 (Homo sapiens, UniProt Q8IXJ6).
T4 sequence (Q8IXJ6 whole entry): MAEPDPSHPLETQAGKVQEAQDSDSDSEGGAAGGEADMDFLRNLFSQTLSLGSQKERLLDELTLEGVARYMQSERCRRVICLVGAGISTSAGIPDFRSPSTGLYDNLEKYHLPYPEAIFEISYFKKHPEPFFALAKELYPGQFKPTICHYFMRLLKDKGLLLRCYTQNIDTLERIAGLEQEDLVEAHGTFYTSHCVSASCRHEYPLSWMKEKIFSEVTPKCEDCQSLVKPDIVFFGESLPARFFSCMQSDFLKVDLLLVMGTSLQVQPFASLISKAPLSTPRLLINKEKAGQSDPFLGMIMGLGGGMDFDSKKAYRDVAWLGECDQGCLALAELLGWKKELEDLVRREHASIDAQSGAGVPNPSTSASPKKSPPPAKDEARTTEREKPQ
The assay is described as follows: Inhibition of human C-terminal His-tagged SIRT2 (50 to 356 residues) expressed in Escherichia coli using Ac-Gln-Pro-Lys-Lys(pro)-AMC (oxo-11) as substrate by fluorescence assay.
Conditions: not given
Consider `CCCC(=S)NCCCC[C@H](NC(=O)OCc1ccccc1)C(=O)N[C@@H](Cc1c[nH]c2ccccc12)C(=O)NC(C)C`, for which the IC50 worked out at 440 nM.

The target of another assay is T5, NAD-dependent protein deacetylase sirtuin-2 (Homo sapiens) (UniProt Q8IXJ6).
T5 sequence (whole entry): T4 sequence (Q8IXJ6 whole entry)
The assay is described as follows: Inhibition of human recombinant C-terminal His-tagged SIRT2 (50 to 356 residues) deacetylation activity in presence of substrate and NAD+ incubated for 60 mins measured after 90 mins by fluorescence assay.
Conditions: not given
The procedure, abridged: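 Recombinant SIRT2 (100 nM or 250 nM) incubated with fluorogenic thioacyl or oxo lysine-AMC substrates plus NAD+. Deacylation read by fluorescence. Two independent experiments in duplicate, standard deviation.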
With `CCC(=O)NCCCC[C@H](NC(=O)[C@H](CCCCN)NC(=O)[C@@H]1CCCN1C(=O)[C@H](CCC(N)=O)NC(C)=O)C(=O)Nc1ccc2c(C)cc(=O)oc2c1` (Ac-QPKK(Propionyl)-{AMC}), the inhibition result was “Active”.

The next assay addresses T3, NAD-dependent protein deacetylase sirtuin-3, mitochondrial (Homo sapiens). The assay is described as follows: Inhibition of human recombinant N-terminal GST-tagged SIRT3 (102 to 399 residues) deacetylation activity in presence of substrate and NAD+ at 15 uM after 60 mins measured by reversed-phase UPLC-MS analysis relative to control.
Conditions: not given
Consider `CC(=S)NCCCC[C@H](NC(=O)OCc1ccccc1)C(=O)Nc1ccccc1`, for which the inhibition result was “inactive”.
As for `CCCC(=S)NCCCC[C@H](NC(=O)OCc1ccccc1)C(=O)N[C@@H](Cc1c[nH]c2ccccc12)C(=O)NC(C)C`, the inhibition result is “inactive”.

Another assay has as its target T2, NAD-dependent protein deacetylase sirtuin-1. As to the kind of experiment: Inhibition of human recombinant SIRT1 expressed in Escherichia coli in presence of acyl peptide acetyl-H3K9 as substrate incubated for 5 mins by HPLC analysis.
Conditions: not given
`CC(=S)NCCCC[C@H](NC(=O)OCc1ccccc1)C(=O)Nc1ccccc1`: the IC50 amounted to 6500 nM.
